# Tested on: Slug, CD44, EGFR, and VEGFA genes
# Assay type: cell-based, human
# Details: ectopic expression, ZMYND8-depleted DU145 cells, n = 5
# How it was run: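 DU145 cells were infected with shZMYND8-97 lentivirus, then transfected with control vector, wild-type FLAG-ZMYND8, PHD point mutants (D108A, F109D) or a Bromo mutant (YN/AA). Construct expression was checked by western blot. DU145 cells treated with shLuciferase and transfected with control vector served as the control. CD44, Slug, VEGFA and EGFR expression was measured across 5 replicates.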
molecule,measurement,value
"FLAG-ZMYND8: ectopically expressed WT FLAG-ZMYND8 (protein, UniProt Q9ULU4 1-1186, looked up, FLAG tag) MYND-type zinc …: MDISTRSKDPGSAERTAQKRKFPSPPHSSNGHSPQDTSTSPIKKKKKPGLLNSNNKEQSELRHGPFYYMKQPLTTDPVDVVPQDGRNDFYCWVCHREGQVLCCELCPRVYHAKCLRLTSEPEGDWFCPECEKITVAECIETQSKAMTMLTIEQLSYLLKFAIQKMKQPGTDAFQKPVPLEQHPDYAEYIFHPMDLCTLEKNAKKKMYGCTEAFLADAKWILHNCIIYNGGNHKLTQIAKVVIKICEHEMNEIEVCPECYLAACQKRDNWFCEPCSNPHPLVWAKLKGFPFWPAKALRDKDGQVDARFFGQHDRAWVPINNCYLMSKEIPFSVKKTKSIFNSAMQEMEVYVENIRRKFGVFNYSPFRTPYTPNSQYQMLLDPTNPSAGTAKIDKQEKVKLNFDMTASPKILMSKPVLSGGTGRRISLSDMPRSPMSTNSSVHTGSDVEQDAEKKATSSHFSASEESMDFLDKSTASPASTKTGQAGSLSGSPKPFSPQLSAPITTKTDKTSTTGSILNLNLDRSKAEMDLKELSESVQQQSTPVPLISPKRQIRSRFQLNLDKTIESCKAQLGINEISEDVYTAVEHSDSEDSEKSDSSDSEYISDDEQKSKNEPEDTEDKEGCQMDKEPSAVKKKPKPTNPVEIKEELKSTSPASEKADPGAVKDKASPEPEKDFSEKAKPSPHPIKDKLKGKDETDSPTVHLGLDSDSESELVIDLGEDHSGREGRKNKKEPKEPSPKQDVVGKTPPSTTVGSHSPPETPVLTRSSAQTSAAGATATTSTSSTVTVTAPAPAATGSPVKKQRPLLPKETAPAVQRVVWNSSSKFQTSSQKWHMQKMQRQQQQQQQQNQQQQPQSSQGTRYQTRQAVKAVQQKEITQSPSTSTITLVTSTQSSPLVTSSGSMSTLVSSVNADLPIATASADVAADIAKYTSKMMDAIKGTMTEIYNDLSKNTTGSTIAEIRRLRIEIEKLQWLHQQELSEMKHNLELTMAEMRQSLEQERDRLIAEVKKQLELEKQQAVDETKKKQWCANCKKEAIFYCCWNTSYCDYPCQQAHWPEHMKSCTQSATAPQQEADAEVNTETLNKSSQGSSSSTQSAPSETASASKEKETSAEKSKESGSTLDLSGSRETPSSILLGSNQGSDHSRSNKSSWSSSDEKRGSTRSDHNTSTSTKSLLPKESRLDTFWD","expression levels of Slug, CD44, EGFR, and VEGFA genes",significantly downregulated

# — PMC4975651 (Molecular cell, 2016)
